Measurements from different studies.
Each line is one published result; the experiments were not run side by side.
EGFR: Epidermal growth factor receptor (EGFR, Homo sapiens, UniProt P00533)

SMILES | target | read-out | mode | method | concentration | endpoint | value
c1ccc(C(NCCNC(c2ccccc2)c2ccccc2)c2ccccc2)cc1 | EGFR | enzyme activity | inhibitor |  | 10 µM | inhibition | -8%
COc1ccc2c(c1)/C(=C/c1cnc[nH]1)C(=O)N2 | EGFR | cell-free assay |  |  | 0.5 µM | remaining signal | 99.4%
Cn1cncc1[C@](O)(COc1ccc(C#N)cc1-c1ccc(OC(F)(F)F)cc1)c1ccc(C#N)cc1 | Epidermal growth factor receptor (EGFR, Homo sapiens, UniProt P00533, del747-752/P753S) | cell-free assay |  | competition with immobilised ligand | 1 µM | remaining binding | 76%
C#Cc1n[nH]c2c(-c3cn([C@@H](C)c4ccccc4)c(=O)[nH]c3=O)cc(F)cc12 | EGFR | enzyme activity | inhibitor |  | 0.1 µM | inhibition | 0.9%
Nc1ncc(-c2nc(N3CCOCC3)nc(N3CCOCC3)n2)c(C(F)F)n1 | Epidermal growth factor receptor (EGFR, Homo sapiens, UniProt P00533, L861Q) | cell-free assay |  | competition with immobilised ligand | 10 µM | remaining binding | 77%
C#Cc1n[nH]c2c(-c3cn(C(C)c4ccccn4)c(=O)[nH]c3=O)cc(F)cc12 (stereo not shown) | EGFR | enzyme activity | inhibitor |  | 1 µM | inhibition | -3.8%
N#CC1(c2ccccn2)CCN(Cc2cc(C(=O)O)c(=O)n3ccccc23)CC1 | EGFR | cell-free assay |  | competition with immobilised ligand | 1 µM | remaining binding | 83%
COc1ncccc1-c1cnn2ccc(N3CCN(C(=O)OC(C)C)CC3)nc12 | EGFR | binding |  | competition with immobilised ligand | 1 µM | remaining binding | 89%
CC(C)(C)c1cc(C=C(C#N)C#N)cc(Br)c1O | EGFR | enzyme activity | inhibitor |  | 0.5 µM | remaining activity | 106%
Cc1nn(C)cc1-c1nc2c(N3CCN(Cc4ccc(Cl)cc4)CC3)c(Cl)cnc2[nH]1 | Epidermal growth factor receptor (EGFR, Homo sapiens, UniProt P00533, T790M) | binding |  | competition with immobilised ligand | 1 µM | remaining binding | 82%
